Compounds with a hit are over-represented: about 5.2% of the library has one in this group of screens.
ALR H2O2 inh: inhibitors of human ALR sulfhydryl oxidase, primary screen, biochemical, H2O2 detection, HRP-luminol luminescence, single point; FAD-linked sulfhydryl oxidase ALR (Homo sapiens), P55789; purified ALR, DTT oxidation; inhibition, % (concentration not given with the values); actives 3.8% (n = 290,000);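 active means mean replicate inhibition above about 79%, with every replicate also reaching it, limit read from the data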
Target sequence (P55789 whole entry, looked up): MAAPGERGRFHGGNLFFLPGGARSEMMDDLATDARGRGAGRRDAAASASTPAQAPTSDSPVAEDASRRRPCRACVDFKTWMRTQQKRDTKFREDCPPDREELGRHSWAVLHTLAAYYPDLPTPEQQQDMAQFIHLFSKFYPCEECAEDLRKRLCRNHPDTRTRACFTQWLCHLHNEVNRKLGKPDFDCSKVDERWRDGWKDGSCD
EBNA-1 inhibitor: EBNA-1 DNA-binding inhibitors, primary screen, biochemical, fluorescence polarization; inhibition, % at 14.8 µM; actives 0.34% (n = 300,000); in the data active means inhibition above about 28%
ZTA counter: blocks Epstein-Barr virus ZTA, an EBNA-1 counter-screen; P03206; ZTA-DNA binding, fluorescence polarization; inhibition, % at 11 µM; actives 0.15% (n = 320,000); AID 2234; in the data active means inhibition above about 33%
Target sequence (P03206 whole entry, looked up): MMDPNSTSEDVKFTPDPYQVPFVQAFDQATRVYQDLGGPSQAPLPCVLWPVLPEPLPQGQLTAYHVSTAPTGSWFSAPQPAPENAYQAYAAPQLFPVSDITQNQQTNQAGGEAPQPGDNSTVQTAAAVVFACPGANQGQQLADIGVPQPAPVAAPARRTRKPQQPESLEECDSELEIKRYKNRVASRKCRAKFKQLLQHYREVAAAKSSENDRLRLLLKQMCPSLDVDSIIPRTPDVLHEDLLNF
HCV NS3 hel inh: inhibitors of HCV NS3 helicase, primary screen, biochemical, Cy5 molecular beacon fluorescence. Hepatitis C virus NS3 helicase. NS3 helicase DNA unwinding. inhibition, % at 10.9 µM. actives 0.56% (n = 290,000);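 active means inhibition above the mean of all tested compounds plus 3 SD, set per campaign, cut at about 35% in these data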
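Assay system: hepatitis C virus NS3 helicase domain fragment enzyme. Also added: annealed dual-labelled DNA beacon duplex, ATP-started. Timing: 1 h reaction at 25 °C, ATP-initiated. Technique: Cy5 fluorescence at 0 and 60 min, beacon hairpin quenching. Evaluation: % inhibition of unwinding. Replication: one well per compound.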
M18AAP inhibitor: PfM18AAP inhibitors, malaria aminopeptidase, primary screen, biochemical, QFRET, recombinant enzyme; M18 aspartyl aminopeptidase (Plasmodium falciparum 3D7); actives 1.2% (n = 290,000); H-Glu-NHMec fluorogenic cleavage; inhibition, % at 7.35 µM;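 active means inhibition above the campaign mean inhibition over all tested compounds plus 3 SD, cut at about 28% in these data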
HCV core dimer: inhibitors of HCV core protein dimerization, primary screen, biochemical, TR-FRET, high-throughput; inhibition, % at 5 µM; TR-FRET GST/Flag-core106 dimerization, 1536-well; actives 0.33% (n = 300,000); AID 1899, 2009;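 active means inhibition above the mean of all tested compounds plus 3 SD, set per screening campaign, cut at about 45% in these data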
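Material: GST/Flag-tagged HCV core106 proteins. Incubation: 4 h, 22.5 °C incubation. Read-out basis: inhibition (%) from 671 over 617 nm ratio. Measured by: TR-FRET, excitation 340 nm, emission 617 and 671 nm.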
Large screens that a line does not name were inactive.

C=CCSc1nnc(NC(=O)C23CC4CC(CC(NC(C)=O)(C4)C2)C3)s1	none
COc1ccccc1NS(=O)(=O)c1ccc(C(=O)N2CCN(c3ccccn3)CC2)cc1	none (no result: EBNA-1 inhibitor, ZTA counter, HCV NS3 hel inh, M18AAP inhibitor, HCV core dimer)
CCn1ccc(C(=O)Nc2ccc3c(c2)CCC3)n1	none
O=C(O)c1ccc(Sc2nnc(-c3cccc(Br)c3)o2)c([N+](=O)[O-])c1	ALR H2O2 inh 98.6
CCCCc1ccc(NC(=O)C(=O)NCCN2CCN(C(=O)c3ccc([N+](=O)[O-])cc3)CC2)cc1	none
COC(=O)CNc1c(-c2ccccc2)nc2ccc(Br)cn12	ALR H2O2 inh 99
Cn1c(N/N=C/c2ccccc2)nc2sc3c(c2c1=O)CCC3	ALR H2O2 inh 92
CC1CCN(C(=O)c2ccc(S(=O)(=O)Cc3cccc(F)c3)c([N+](=O)[O-])c2)CC1	none
NC(=O)c1cc(S(=O)(=O)N2CCOCC2)ccc1N1CCCC1	none
C(=C\c1ccco1)/c1nc2ccccc2[nH]1	ALR H2O2 inh 98
O=C(Nc1nc2c(s1)COc1ccccc1-2)c1cccs1	ALR H2O2 inh 96
CN1c2ccccc2C(C)(C)C12C=Cc1cc(O)ccc1O2 (stereo not drawn)	ALR H2O2 inh 79.7, M18AAP inhibitor 29.8
COC(=O)C1CSC(C(=O)OC)N1C(=O)CN1CC(C)OC(C)C1 (stereo not drawn)	none
CN(C)c1ccc(CNC(=O)C2CCN(S(=O)(=O)c3ccc4c(c3)CCC(=O)N4)CC2)cc1	ALR H2O2 inh 91.3
O=C(COc1ccc2ccccc2c1)Nc1ccc(Br)cc1C(=O)O	none
COc1ccc(N2CCN(C(=O)CN(C)S(=O)(=O)c3cccs3)CC2)cc1	ALR H2O2 inh 99
CN1CCSc2ccc(C(=O)NCc3cccc(F)c3)cc21	ALR H2O2 inh 92.3
COc1cc(CNc2ccc3c(c2)CCC3)cc(OC)c1O	ALR H2O2 inh 99, M18AAP inhibitor 38
CN(CCOc1ccccc1)CC(O)COc1ccccc1 (stereo not drawn)	none
COc1cc(C(=O)NC(=S)NNC(=O)c2cnccn2)cc(OC)c1OC	ALR H2O2 inh 96
Cc1ccn2c(Nc3ccc4c(c3)OCO4)c(-c3ccc(O)cc3)nc2c1	ALR H2O2 inh 85, M18AAP inhibitor 31
COCCN(C(=O)CCC(=O)Nc1cc(C)on1)C(C(=O)NC1CCCC1)c1ccc(C(C)C)cc1 (stereo not drawn)	none (no result: ALR H2O2 inh)
CC(C)(C)c1cc(-c2n[nH]c(=S)n2-c2ccccc2F)n[nH]1	ALR H2O2 inh 91
NC(=O)CN1C(=O)C(=O)N(Cc2cccc(C(F)(F)F)c2)C1=O	none
Cc1ccc(NS(=O)(=O)c2c(C(=O)N3CCCCCC3)c(C)n(C)c2C)c(C)c1	none
O=C(CNC(=O)c1ccccc1)Oc1cccc(Cl)c1	none (no result: HCV NS3 hel inh, M18AAP inhibitor)
CC(C)c1ccc(NC(=O)COC(=O)C2CCCCC2)cc1	none (no result: EBNA-1 inhibitor, HCV NS3 hel inh, M18AAP inhibitor, HCV core dimer)
COc1ccc(NC(=O)CSc2sc3c(O)cc(=O)[nH]c3c2C#N)c(OC)c1	none
CCN1CCN(C2=C(NS(=O)(=O)c3ccc(NC(C)=O)cc3)C(=O)c3ccccc3C2=O)CC1	none
O=C(Nc1ccc(O)cc1)N1CCOCC1	ALR H2O2 inh 99
O=S(=O)(c1ccc(Cl)cc1)N1CCN=C1SCc1cccnc1	ALR H2O2 inh 97
O=C(NNC(=O)c1cccnc1)c1ccncc1	none
O=C(CN1CCCc2ccccc21)N/N=C/c1ccc(O)cc1O	ALR H2O2 inh 98.4
O=c1[nH]c(CN2CCc3ccccc32)nc2scc(-c3cccs3)c12	HCV core dimer 47.7
COc1ccccc1C1Nc2ccccc2NC2=C1C(=O)CC(C)(C)C2 (stereo not drawn)	ALR H2O2 inh 99
